Test results from ChEMBL document CHEMBL4513216, “Probing the Open Global Health Chemical Diversity Library for Multistage-Active Starting Points for Next-Generation Antimalarials” (ACS Infect Dis, 2020).

Assay: Toxicity liver stage against HepG2, at 10uM
Type: cell-based
Design: test concentration 10 uM, cell line HepG2-A16-CD81EGFP
Conditions: human, HepG2-A16-CD81EGFP cells; read-out: INHIBITION
Summary of the method: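 Uninfected HepG2-A16-CD81EGFP cells, 3 × 10^3 per well, 1536-well, plated on prespotted compound at 10 μM final, parasite-free screening media added to match infected plates; puromycin 10 μM positive, DMSO 0.5% negative; run in parallel with 48 h PbLuc assay at 37 °C, 5% CO2; viability by CellTiter-Glo luminescence, normalized to controls.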

| Structure (SMILES) | cytotoxicity at 10 µM [%] |
| --- | --- |
| CNC(=O)CN1CCC(NC(=O)C(C)Oc2ccccc2C#N)CC1 (stereo not given) | 1.97 |
| O=C(NC[C@H]1OC[C@@H](NC2CCOCC2)[C@@H]1O)C1CCCC1 | -1 |
| COCCOc1ccnc(-c2noc([C@@H]3CCCN3CC3CC3)n2)c1 | -4.55 |
| CCOC(=O)Cc1csc(NC(=O)c2ccc(=O)[nH]n2)n1 | -1.23 |
| O=C(Cc1ccccc1)N1CC(=O)N(Cc2ccco2)CC(O)C1 (stereo not given) | -4.05 |
| Cc1cnc2n(c1=O)C(CC(=O)NCc1ccc(F)cc1)CS2 (stereo not given) | 6.47 |
| O=C(Oc1ccccc1)N1CCC(CNS(=O)(=O)c2cccnc2)CC1 | 11.1 |
| CS(=O)(=O)N[C@@H]1COC[C@@H]2CN(Cc3ccco3)C[C@@H]21 | -1.43 |
| O=C(C1=CCCC1)N1C[C@H](OCc2cccnc2)[C@H]2OCCC[C@H]21 | 7.86 |
| Cc1nc(N2CCCC2)nc2c1CCN(C(=O)C(C)C)CC2 | 5.02 |
| Cc1ncsc1CN1CC[C@H]2OCC[C@@]2(C(=O)N(C)C)C1 | 2.93 |
| COCCNC(=O)Cn1c(-c2cccc(Cl)c2)nc(C)c(CCO)c1=O | -0.86 |
| CC(O)CNc1c(NCc2ccco2)c(=O)c1=O (stereo not given) | -3.04 |
| CC(C)CNC(=O)c1ccc2c(c1)nc1n2CCN(Cc2ccco2)C1 | -3.78 |
| CC(=O)N1CCN(C(=O)Cn2ccc3c(Cl)cccc32)CC1 | -0.643 |
| O=C(O)CSC1CCc2ccccc2NC1=O (stereo not given) | 1.13 |
| Cc1nccc([C@H]2C[C@@H]3CCN(S(=O)(=O)N(C)C)C[C@H]3O2)n1 | -10.8 |
| COCCN1C(=O)[C@]2(CC[C@@H]3CN(C(=O)NCC(C)C)C[C@@H]32)N=C1C | -11.8 |
| Cc1nn(CCC(=O)N(C)Cc2c(Cl)cnn2C)cc1Br | 1.29 |
| CCn1c(NCc2ccccn2)nc2c(C)nn(C)c2c1=O | 9.51 |
| CC(NC(=O)c1ccc(Cl)cc1)c1nnc(SCC(=O)O)n1C (stereo not given) | -9.35 |
| CC(=O)N1CCCC(c2ccc(CO)c(-c3c(C)noc3C)n2)C1 (stereo not given) | -4.09 |

| Structure (SMILES) | cytotoxicity at 10 µM [%] |
| --- | --- |
| CC(=O)N1CCC(c2noc(C3CCC(=O)N3)n2)CC1 (stereo not given) | 1.64 |
| CC(C)c1cc(C(=O)N2CCCC(c3cc(=O)nc4n3CCC4)C2)no1 (stereo not given) | 0.983 |
| COc1ccc(C2CN(c3ncccn3)CCN2C(C)=O)cc1 (stereo not given) | 5.27 |
| Cc1cccc(C)c1Nc1noc2c1CN(C(=O)c1c[nH]nc1C)CC2 | 6.22 |
| c1cc(CN2CCC[C@@H](Cn3nnc(-c4cnccn4)n3)C2)ccn1 | -0.45 |
| CN(CC1(C)COC1)C(=O)c1cc(-c2ccn(C)n2)nc2ccccc12 | 9.81 |
| CCSCc1nc(O)c2nnn(C3CCN(Cc4ccoc4)CC3)c2n1 | 4.71 |
| CCc1ncc(CN2CCC(O)(c3ccccc3F)CC2)cn1 | -4.68 |
| Cc1ccnc(NC(=O)c2cncc(C3CCNCC3)n2)c1 | -9.48 |
| Fc1ccc(CN2CCC(c3noc(-c4cnccn4)n3)CC2)cc1F | 2.35 |
| CC1Cc2ccccc2N1C(=O)Cn1nc(-c2cccs2)cc(N)c1=O (stereo not given) | -10.6 |
| Cc1cc(-c2cnc(C)nc2CN(C)C(=O)c2ccccn2)on1 | 7.95 |
| CC(=O)N[C@@H]1C[C@H](c2ccc(OCCO)cc2)OC2(CCOCC2)C1 | -21.2 |
| Cc1cc(CCC(N)=O)cc(C2CCCN2Cc2ccccn2)n1 (stereo not given) | -16.7 |
| Cc1nc(C2CCCN2C(=O)CCc2ccccc2)ncc1C(N)=O (stereo not given) | -19.5 |
| Nc1nc2nc(C3CCCN(C(=O)c4cncs4)C3)ccc2s1 (stereo not given) | -19.1 |
| Cn1c(CO)cnc1SC(C(N)=O)c1ccccc1 (stereo not given) | -48.8 |
| CC(CN1CCOC1=O)NC(=O)c1ccccc1Oc1ccccc1 (stereo not given) | 1.2 |
| CC(=O)N1CC(C)CN(Cc2ccon2)c2ccccc21 (stereo not given) | 2 |
| COc1c(C2CCCN2c2ncnc3c2CCC3)c(C)nn1C (stereo not given) | 10.5 |
| Cc1nn2cccnc2c1C(=O)NCc1ccccc1OCC1CC1 | -48.4 |
| NC(=O)C1CCN(C(=O)NC2CCc3cc(Cl)ccc32)CC1 (stereo not given) | 1.67 |

| Structure (SMILES) | cytotoxicity at 10 µM [%] |
| --- | --- |
| CCc1ccc(C(COC)NC(=O)c2ccc(NC(C)=O)cc2)o1 (stereo not given) | -3.91 |
| O=C(CCn1cccn1)NS(=O)(=O)N1CCCc2ccccc21 | 5.65 |
| O=C(NCCN1CCOCC1)c1cc(-c2ccc(Cl)s2)[nH]n1 | -6.58 |
| COCc1nccc(C2CCCN(Cc3ccc(C#N)cc3)C2)n1 (stereo not given) | 6.45 |
| CCS(=O)(=O)N(C)C1CCN(C(=O)c2cc(C)cc(C)c2)CC1 | 11.5 |
| COC(=O)CCNC(=O)c1cnc(Cc2ccc(F)cc2)s1 | -5.87 |
| Cc1noc(C)c1CN(C)C(=O)Nc1cnn(CC2CCCO2)c1 (stereo not given) | -2.77 |
| CC(O)CN1CCN(C(=O)CN(C)c2ccc(C#N)cn2)CC1 (stereo not given) | -0.785 |
| Cc1n[nH]c(C2CN(C(=O)c3ccon3)CCO2)n1 (stereo not given) | -8.27 |
| COCCCNC(=O)c1ccccc1S(C)(=O)=O | -2.83 |
| NC(=O)CN1CCN(c2ccnc3c(F)ccc(F)c23)CC1 | 0.315 |
| Cc1ccc(CN2CCOCC2)cc1NC(=O)c1ccsc1 | 3.22 |
| COc1ccc(-n2ccc(C(=O)N(CCN(C)C)C(C)C)n2)cc1 | -3.29 |
| CCn1cc(S(=O)(=O)N2CCCSc3ccccc32)cn1 | 9.25 |
| COCC(C)NC(=O)CN1CCC(C)CC1 (stereo not given) | -9.32 |
| O=S(=O)(NCc1ccc(S(=O)(=O)N2CCCC2)s1)c1ccc(F)cc1Cl | -39.9 |
| CC(CCNC(=O)N(C)CC1CCOCC1)N1CCCCC1 (stereo not given) | 8.63 |
| O=C(NCC(F)F)N1CCC(n2ccc(C(F)(F)F)n2)CC1 | -10.2 |
| NC(=O)CCN1CCC(C(=O)c2cc(F)ccc2F)CC1 | -4.89 |
| COCCn1ccc2cc(NC(C)=O)ccc21 | -12 |
| CC(=O)NCC(=O)N1Cc2nccn2CC(CN2CCCC2=O)C1 (stereo not given) | -76.9 |
| CN1CCN(Cc2ccsc2)Cc2cccnc21 | -77.9 |

| Structure (SMILES) | cytotoxicity at 10 µM [%] |
| --- | --- |
| NCC1Cc2cc(-c3cncc(C(=O)N4CCCCC4)n3)cc(F)c2O1 (stereo not given) | -51.8 |
| CCc1nccc(CN2CCC(CNC(=O)Nc3ccccc3)C2)n1 (stereo not given) | 9.99 |
| CC(C)c1nccn1C(C)C(=O)NC1Cc2ccccc2C1 (stereo not given) | -5.03 |
| O=C(c1cccc(S(=O)(=O)NCCCn2cccn2)c1)N1CCOCC1 | 5.78 |
| OC1CCCN(Cc2cn(CC3CCN(C4CCSCC4)CC3)nn2)C1 (stereo not given) | -61 |
| Cc1ccc(C(=O)N2CCC(c3nccn3C(C)C)CC2)c(=O)[nH]1 | 4.75 |
| Cc1ccc(CNC(=O)CCN2CCOC(C(F)(F)F)C2)cc1 (stereo not given) | 3.71 |
| CC(C(N)=O)N1CCc2onc(-c3cccc(F)c3)c2C1 (stereo not given) | 3.38 |
| CC(C)n1cc(CN(Cc2ccc(F)cc2)CC2CCCO2)cn1 (stereo not given) | -3.47 |
| Cc1cnn(CCCN2C(=O)CCc3ccccc32)c1 | 1.39 |
| CC(C)[C@H]1CN(CCS(C)(=O)=O)C[C@@H]1NC(=O)c1ccc(=O)[nH]c1 | 3.06 |
| O=C(Cc1cccc(O)c1)N1CCC2(CC1)c1ccccc1CC2O (stereo not given) | 2.28 |
| Cc1cnn(C2CN(Cc3nc(-c4cccnc4)no3)C2)c1 | 3.03 |
| Cc1nc(CN2CCCC2c2c(C)nn(C)c2Cl)oc1C (stereo not given) | -3.33 |
| c1ccc(-n2cc(CNCC3CCCN3c3cccnn3)nn2)cc1 (stereo not given) | -1.47 |
| CC(C)c1n[nH]c(C2CN(C(=O)c3cc(C(N)=O)cs3)CCO2)n1 (stereo not given) | 1.17 |
| Cc1ncc2c(n1)CN(CC(=O)Nc1cccnc1)CC2 | 0.66 |
| O=C(c1csc(-c2nnc[nH]2)n1)N1CCCCC1Cn1cccn1 (stereo not given) | -4.49 |
| Cc1cn2c(n1)CCC(NC(=O)Cn1cncn1)C2 (stereo not given) | -3.86 |
| CC(C)c1ncncc1C(=O)N1CCN(Cc2ccsc2)CC1 | -4.49 |
| CCc1nc(C2CCCN2C(=O)CCc2cscn2)no1 (stereo not given) | -3.12 |
| Cc1noc(C2CCN(C(=O)CCCNc3ncccn3)CC2)n1 | -6.69 |

| Structure (SMILES) | cytotoxicity at 10 µM [%] |
| --- | --- |
| Cc1nc(CC(=O)N2CCn3c(nnc3C(C)C)C2)cs1 | -12.3 |
| O=C(NCCc1ccc(F)cc1)NCC(O)c1cccc(F)c1 (stereo not given) | -1.14 |
| Cc1nccn1C1CCCN(C(=O)c2cccc3c2OCO3)C1 (stereo not given) | -14.1 |
| CN(CCCOc1ccccc1)C(=O)CN1CCc2cncnc2C1 | -2.06 |
| CCS(=O)(=O)c1ccccc1N1CCC(NC(=O)c2ccc[nH]2)CC1 | -8.26 |
| O=C(CCc1cscn1)N1CCCC1c1noc(C2CC2)n1 (stereo not given) | -10.9 |
| O=C(COCC1CC1)N1CCCC(n2cncn2)C1 (stereo not given) | -3.54 |
| CCOc1ccc(Cl)cc1C1CCCN1 (stereo not given) | -12.3 |
| Cn1ccc(C(=O)N2C[C@@H]3OCCN(c4ncccn4)[C@@H]3C2)n1 | 5.7 |
| O=C(C1CCOCC1)N1CCC2(CCN(Cc3nccs3)CC2)CC1 | -83.1 |
| COCC1CC2(CCN(CC3CC3)CC2)CN1c1ncccn1 (stereo not given) | 14.1 |
| O=C(c1n[nH]c2c1CCN(Cc1nccs1)C2)N1CCCC1 | -10.7 |
| CN1CCOCC2(CCCN(C(=O)c3cnccn3)C2)C1 (stereo not given) | -75.4 |
| CC(C)c1nc(-c2ccnc(N3CCNCC3)n2)no1 | 1.01 |
| O=C(c1ccccc1F)N1CCCn2c(CN3CCCCC3)nnc2C1 | -71.5 |
| Cn1cc(N2CC3(COCCN(Cc4ccsc4)C3)OCC2=O)cn1 (stereo not given) | 3.55 |
| c1csc(CN2CCCC3(COCCN(c4cnccn4)C3)C2)c1 (stereo not given) | -68.7 |
| Cc1noc(C)c1CN1Cc2nccn2CC(CN2CCOCC2)C1 (stereo not given) | -82 |
| COCCO[C@@H]1CCN(Cc2csc(C)n2)[C@H]1Cc1ccccc1 | 5.98 |
| NC1CCC(CN2CCCn3nc(CNC(=O)C4CCC4)cc3C2)CC1 (stereo not given) | 4.03 |
| CC(C)NC(=O)N1C[C@@H]2C[C@H](C(=O)NCc3ccccc3)[C@H](C1)O2 | -0.594 |
| O=C(NCC1(COc2cnccn2)C[C@@H](O)[C@@H](O)C1)C1CC1 (stereo not given in full) | 7.92 |
